Measured values: ChEMBL document CHEMBL1132246, “Cross-linking and sequence-specific alkylation of DNA by aziridinylquinones. 3. Effects of alkyl substituents” (1999)

How the values were obtained:
BE [1] = experiment: Rate of reduction by human BE cell extract; Not Detected; format: functional, cell-based
How it was run: (§1)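 Extract from 2 × 10⁷ BE cells in 2 mL PBS, sonicated and centrifuged to remove debris. Quinone at 100 µM in PBS with acetylated cytochrome c (100 µM) and NADPH (200 µM). Reduction was followed through cytochrome c reduction.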

Nucleic Acid [2] = experiment: Ability to produce interstrand cross-links in the plasmid DNA at 10 uM concentration; format: functional
How it was run: (§2)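 Stocks were 10 mM in DMSO. DNA was ethanol-precipitated, denatured in 30% DMSO at 90 °C for 2 min and run on 0.8% agarose gels at 40 V for 16 h. Cross-linked versus single-stranded DNA was read by autoradiography.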

[3] = biological target: NAD(P)H dehydrogenase [quinone] 1 (Homo sapiens) (UniProt P15559); experiment: Rate of reduction by human recombinant DTD; format: functional
How it was run: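 Human recombinant DTD (specific activity 653 µmol/min/mg protein) with quinone at 50 µM in 50 mM Tris-HCl, pH 7.4. Reduction was followed through the coupled reduction of 70 µM cytochrome c.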

NCI-H596 = experiment: In vitro cytotoxicity against H596 cell line; format: functional, Homo sapiens
How it was run: (§3)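 Continuous-exposure MTT assay at 600 cells/well. HT29 (colon) and H460 (large-cell lung) express high DTD; H596 (lung) and BE (colon) lack detectable DTD activity. Absorbance was read at 540 and 640 nm after 5 days, and growth inhibition was plotted against concentration. Triplicates at each concentration, on at least two occasions.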

BE [4] = experiment: In vitro cytotoxicity against BE cell line; format: functional, Homo sapiens; how it was run: as §3
HT-29 = experiment: In vitro cytotoxicity against HT-29 cell line; format: functional, Homo sapiens; how it was run: as §3
Nucleic Acid [5] = experiment: Ability to produce interstrand cross-links in the plasmid DNA at 100 uM concentration; format: functional; how it was run: as §2
NCI-H460 = experiment: In vitro cytotoxicity against H460 cell line; format: functional, Homo sapiens; how it was run: as §3
[6] = Rate of reduction by human BE cell extract; format: functional; how it was run: as §1

NAD(P)H dehydrogenase [quinone] 1 (Homo sapiens), sequence (P15559 whole entry): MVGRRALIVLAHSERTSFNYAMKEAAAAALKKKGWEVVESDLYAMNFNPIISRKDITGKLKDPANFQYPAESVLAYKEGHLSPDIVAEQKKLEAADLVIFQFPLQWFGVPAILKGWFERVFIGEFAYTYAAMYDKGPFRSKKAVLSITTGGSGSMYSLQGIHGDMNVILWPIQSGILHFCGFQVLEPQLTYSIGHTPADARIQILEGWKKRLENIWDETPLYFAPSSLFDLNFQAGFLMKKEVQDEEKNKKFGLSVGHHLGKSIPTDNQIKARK

| SMILES | Rate of reduction (BE [1]) | Activity (Nucleic Acid [2]) | Rate of reduction [3] | Cytotoxicity (NCI-H596) | Cytotoxicity (BE [4]) | Cytotoxicity (HT-29) | Activity (Nucleic Acid [5]) | Cytotoxicity (NCI-H460) | Rate of reduction [6] |
| --- | --- | --- | --- | --- | --- | --- | --- | --- | --- |
| CC(C)C1=C(N2CC2)C(=O)C(C(C)C)=C(N2CC2)C1=O | Not detected | 0% | 0.22 µM/min/mg | 2620 nM | 3130 nM | 2740 nM | 0% | 170 nM | – |
| CC1=C(N2CC2)C(=O)C(C)=C(N2CC2)C1=O | – | 79.8% | 21 µM/min/mg | 48.8 nM | 25.9 nM | 3.4 nM | 100% | 0.77 nM | 9.2 nM/min/mg |
| CC1=C(N2CC2)C(=O)C(C(C)C)=C(N2CC2)C1=O | – | 28.1% | 2.7 µM/min/mg | 1230 nM | 1300 nM | 33 nM | 87.8% | 3.6 nM | 1.1 nM/min/mg |
| O=C1C=C(N2CC2)C(=O)C=C1N1CC1 | – | 100% | 35.6 µM/min/mg | 12.9 nM | 10.2 nM | 5.1 nM | 100% | 4.6 nM | 25.3 nM/min/mg |
| CCCC1=C(N2CC2)C(=O)C(CCC)=C(N2CC2)C1=O | – | 16.4% | 1 µM/min/mg | 1290 nM | 590 nM | 58.2 nM | 95.6% | 20.1 nM | 1.7 nM/min/mg |
| CCC1=C(N2CC2)C(=O)C(CC)=C(N2CC2)C1=O | – | 60.9% | 3 µM/min/mg | 1160 nM | 290 nM | 21.8 nM | 100% | 4.1 nM | 2.3 nM/min/mg |
| CCC1=C(N2CC2)C(=O)C(C)=C(N2CC2)C1=O | – | 69% | 12.5 µM/min/mg | 98.5 nM | 84 nM | 3.9 nM | 100% | 1.6 nM | 4 nM/min/mg |
| CCCC1=C(N2CC2)C(=O)C(C)=C(N2CC2)C1=O | – | 58.4% | 7.9 µM/min/mg | 228 nM | 67 nM | 5.5 nM | 100% | 3.3 nM | 3.4 nM/min/mg |
